# Tests used:
# [1] = tested on: UACC-257; test: (§1) Cytotoxicity against human UACC257 cells after 24 hrs by SRB assay; format: functional; conditions: UACC-257, 24 h
# In short: (§2)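 NCI 60-cell screen. Cells are grown in RPMI 1640 with 5% FBS and 2 mM L-glutamine and seeded at 5,000–40,000 cells/well according to doubling time. They are preincubated 24 h at 37 °C in 5% CO2, and Tz plates are TCA-fixed at drug addition. Drug stock is in DMSO, diluted in medium with gentamicin, and tested at five concentrations (100, 10, 1.0, 0.1, […]). Protein is read by SRB staining. GI50, TGI and LC50 are derived relative to time-zero and control wells.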
# [2] = tested on: OVCAR-8; test: Cytotoxicity against human OVCAR8 cells after 24 hrs by SRB assay; format: cell-based; conditions: ovcar-8, 24 h
# In short: (§3)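 NCI 60-cell screen. Cells grown in RPMI 1640 with 5% FBS and 2 mM L-glutamine, seeded at 5,000–40,000 cells/well, preincubated 24 h at 37 °C in 5% CO2. Drug stock in DMSO, diluted in medium with gentamicin; five final concentrations, 100, 10, 1.0, 0.1 and […]. Time-zero plates were TCA-fixed. Protein read by SRB staining; GI50, TGI and LC50 taken relative to time-zero.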
# [3] = tested on: SK-MEL-5; test: Cytotoxicity against human SK-MEL-5 cells after 24 hrs by SRB assay; format: cell-based; conditions: sk-mel-5, 24 h; in short: as §3
# [4] = tested on: RXF 393; test: Cytotoxicity against human RXF393 cells after 24 hrs by SRB assay; format: functional; conditions: RXF 393, 24 h
# In short: (§4)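 NCI 60-line screen. Cells in RPMI 1640 with 5% FBS and 2 mM L-glutamine, seeded at 5,000–40,000 cells/well by doubling time, then incubated 24 h at 37 °C, 5% CO2 before dosing. Time-zero plates fixed with TCA at drug addition. DMSO stocks diluted in medium with gentamicin to five concentrations, […]. Protein read by SRB staining. GI50, TGI and LC50 derived relative to control and time-zero.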
# [5] = tested on: NCI-H23; test: Cytotoxicity against human NCI-H23 cells after 24 hrs by SRB assay; format: functional; conditions: NCI-H23, 24 h; in short: as §4
# [6] = tested on: U-251; test: (§5) Cytotoxicity against human U251 cells after 24 hrs by SRB assay; format: functional; conditions: U-251, 24 h; in short: as §2
# [7] = tested on: UACC-257; test: as §1; format: cell-based; conditions: uacc-257, 24 h
# In short: (§6)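 NCI 60-cell-line screen: cells grown in RPMI 1640 with 5% FBS and 2 mM L-glutamine, seeded at 5,000–40,000 cells/well by doubling time, and preincubated 24 h at 37 °C in 5% CO2. Time-zero plates were TCA-fixed. DMSO stocks were diluted in medium with gentamicin to five concentrations (100, 10, 1.0, 0.1, […]). Protein was read by SRB, and GI50, TGI and LC50 were derived against time-zero.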
# [8] = tested on: U-251; test: as §5; format: cell-based; conditions: u-251, 24 h; in short: as §6
# [9] = tested on: SF-539; test: (§7) Cytotoxicity against human SF539 cells after 24 hrs by SRB assay; format: functional; conditions: SF-539, 24 h; in short: as §4
# [10] = tested on: M14; test: (§8) Cytotoxicity against human M14 cells after 24 hrs by SRB assay; format: functional; conditions: M14, 24 h; in short: as §4
# [11] = tested on: T47D; test: Cytotoxicity against human T47D cells after 24 hrs by SRB assay; format: functional; in short: as §2
# [12] = tested on: RPMI-8226; test: (§9) Cytotoxicity against human RPMI8226 cells after 24 hrs by SRB assay; format: cell-based; conditions: rpmi-8226, 24 h; in short: as §3
# [13] = tested on: NCI-H226; test: Cytotoxicity against human NCI-H226 cells after 24 hrs by SRB assay; format: cell-based; conditions: nci-h226, 24 h; in short: as §3
# [14] = tested on: BT-549; test: Cytotoxicity against human BT549 cells after 24 hrs by SRB assay; format: cell-based; conditions: bt-549, 24 h; in short: as §3
# [15] = tested on: DU-145; test: (§10) Cytotoxicity against human DU145 cells after 24 hrs by SRB assay; format: functional; conditions: DU-145, 24 h; in short: as §4
# [16] = tested on: CCRF-CEM; test: Cytotoxicity against human CCRF-CEM cells after 24 hrs by SRB assay; format: functional; in short: as §4
# [17] = tested on: OVCAR-3; test: Cytotoxicity against human OVCAR3 cells after 24 hrs by SRB assay; format: functional; conditions: OVCAR-3, 24 h; in short: as §4
# [18] = tested on: OVCAR-4; test: Cytotoxicity against human OVCAR4 cells after 24 hrs by SRB assay; format: cell-based; conditions: ovcar-4, 24 h; in short: as §3
# [19] = tested on: RPMI-8226; test: as §9; format: functional; conditions: RPMI-8226, 24 h; in short: as §4
# [20] = tested on: UACC-62; test: Cytotoxicity against human UACC62 cells after 24 hrs by SRB assay; format: functional; conditions: UACC-62, 24 h; in short: as §2
# [21] = tested on: NCI/ADR-RES; test: Cytotoxicity against human NCI/ADR-RES cells after 24 hrs by SRB assay; format: functional; in short: as §4
# [22] = tested on: OVCAR-5; test: Cytotoxicity against human OVCAR5 cells after 24 hrs by SRB assay; format: cell-based; conditions: ovcar-5, 24 h; in short: as §3
# [23] = tested on: MDA-MB-435; test: (§11) Cytotoxicity against human MDA-MB-435 cells after 24 hrs by SRB assay; format: cell-based; conditions: mda-mb-435, 24 h; in short: as §3
# [24] = tested on: M14; test: as §8; format: cell-based; conditions: m14, 24 h; in short: as §3
# [25] = tested on: KM12; test: Cytotoxicity against human KM12 cells after 24 hrs by SRB assay; format: functional; conditions: KM12, 24 h; in short: as §4
# [26] = tested on: HCT-116; test: Cytotoxicity against human HCT116 cells after 24 hrs by SRB assay; format: functional; conditions: HCT-116, 24 h; in short: as §4
# [27] = tested on: MDA-MB-435; test: as §11; format: functional; conditions: MDA-MB-435, 24 h; in short: as §4
# [28] = tested on: DU-145; test: as §10; format: cell-based; conditions: du-145, 24 h; in short: as §3
# [29] = tested on: SF-539; test: as §7; format: cell-based; conditions: sf-539, 24 h; in short: as §3
# [30] = tested on: NCI-H460; test: Cytotoxicity against human NCI-H460 cells after 24 hrs by SRB assay; format: functional; conditions: NCI-H460, 24 h; in short: as §4
# [31] = tested on: HT-29; test: Cytotoxicity against human HT-29 cells after 24 hrs by SRB assay; format: functional; conditions: HT-29, 24 h; in short: as §4
# [32] = tested on: SNB-75; test: Cytotoxicity against human SNB75 cells after 24 hrs by SRB assay; format: cell-based; conditions: snb-75, 24 h; in short: as §6
# [33] = tested on: SNB-19; test: Cytotoxicity against human SNB19 cells after 24 hrs by SRB assay; format: cell-based; conditions: snb-19, 24 h; in short: as §6
# [34] = tested on: MDA-MB-468; test: Cytotoxicity against human MDA-MB-468 cells after 24 hrs by SRB assay; format: functional; conditions: MDA-MB-468, 24 h; in short: as §4
# [35] = tested on: TK-10; test: Cytotoxicity against human TK10 cells after 24 hrs by SRB assay; format: cell-based; conditions: tk-10, 24 h; in short: as §6
# [36] = tested on: MOLT-4; test: Cytotoxicity against human MOLT4 cells after 24 hrs by SRB assay; format: cell-based; conditions: molt-4, 24 h; in short: as §3
smiles,measurement,setting,value
O=C(/C=C/c1cc2ccccc2[nH]c1=O)c1ccc(Cl)cc1,GI50,[1],7.78 µM
same,TGI,[1],46.9 µM
same,LC50,[2],88.4 µM
same,LC50,[3],> 100 µM
same,GI50,[4],4.32 µM
same,TGI,[4],29.9 µM
same,GI50,[5],5.37 µM
same,TGI,[5],93.3 µM
same,GI50,[6],2.52 µM
same,TGI,[6],11.4 µM
same,LC50,[7],> 100 µM
same,LC50,[8],39.7 µM
same,GI50,[9],2.07 µM
same,TGI,[9],8.02 µM
same,GI50,[10],7.54 µM
same,TGI,[10],39.7 µM
same,GI50,[11],7.31 µM
same,TGI,[11],> 100 µM
same,LC50,[12],> 100 µM
same,LC50,[13],> 100 µM
same,LC50,[14],97.6 µM
same,GI50,[15],4.08 µM
same,TGI,[15],48.9 µM
same,GI50,[16],3.5 µM
same,TGI,[16],> 100 µM
same,GI50,[17],5.9 µM
same,TGI,[17],30.9 µM
same,LC50,[18],> 100 µM
same,GI50,[19],2.23 µM
same,TGI,[19],16.1 µM
same,GI50,[20],5.71 µM
same,TGI,[20],54.3 µM
same,GI50,[21],4 µM
same,TGI,[21],23.6 µM
same,LC50,[22],> 100 µM
same,LC50,[23],> 100 µM
same,LC50,[24],> 100 µM
same,GI50,[25],3.23 µM
same,TGI,[25],16.3 µM
same,GI50,[26],3.26 µM
same,TGI,[26],14.8 µM
same,GI50,[27],2.83 µM
same,TGI,[27],13.1 µM
same,LC50,[28],> 100 µM
same,LC50,[29],74.2 µM
same,GI50,[30],3.99 µM
same,TGI,[30],18.9 µM
same,GI50,[31],3.84 µM
same,TGI,[31],22.5 µM
same,LC50,[32],> 100 µM
same,LC50,[33],> 100 µM
same,GI50,[34],2.96 µM
same,TGI,[34],9.88 µM
same,LC50,[35],75.8 µM
same,LC50,[36],> 100 µM
COc1ccc(C(=O)/C=C/c2cc3ccccc3[nH]c2=O)cc1,GI50,[1],4.9 µM
same,TGI,[1],18 µM
same,LC50,[2],> 100 µM
same,LC50,[3],45 µM
same,GI50,[4],3.41 µM
same,TGI,[4],8.53 µM
same,GI50,[5],2.9 µM
same,TGI,[5],14.9 µM
same,GI50,[6],2.7 µM
same,TGI,[6],10.9 µM
same,LC50,[7],65.5 µM
same,LC50,[8],> 100 µM
same,GI50,[9],2.76 µM
same,TGI,[9],7.49 µM
same,GI50,[10],4.06 µM
same,TGI,[10],22.5 µM
same,GI50,[11],3.55 µM
same,TGI,[11],> 100 µM
same,LC50,[12],> 100 µM
same,LC50,[13],> 100 µM
same,LC50,[14],46.3 µM
same,GI50,[15],3.14 µM
same,TGI,[15],11.2 µM
same,GI50,[16],4.04 µM
same,TGI,[16],> 100 µM
same,GI50,[17],2.49 µM
same,TGI,[17],6.72 µM
same,LC50,[18],> 100 µM
same,GI50,[19],2.79 µM
same,TGI,[19],> 100 µM
same,GI50,[20],4.38 µM
same,TGI,[20],19.3 µM
same,GI50,[21],2.63 µM
same,TGI,[21],8.44 µM
same,LC50,[22],> 100 µM
same,LC50,[23],91.6 µM
same,LC50,[24],> 100 µM
same,GI50,[25],2.85 µM
same,TGI,[25],7.81 µM
same,GI50,[26],2.31 µM
same,TGI,[26],5.7 µM
same,GI50,[27],3.92 µM
same,TGI,[27],17.4 µM
same,LC50,[28],35.8 µM
same,LC50,[29],45.5 µM
same,GI50,[30],2.75 µM
same,TGI,[30],8.34 µM
same,GI50,[31],3.67 µM
same,TGI,[31],> 100 µM
same,LC50,[32],47.2 µM
same,LC50,[33],75.8 µM
same,GI50,[34],2.38 µM
same,TGI,[34],5.98 µM
same,LC50,[35],> 100 µM
same,LC50,[36],> 100 µM
